# T cell modulator: modulators of CD8 T cell-vesicle binding, primary screen, mouse 2C CD8+ T cells, flow cytometry. 0.068% of 330,000 active. response (vesicle binding), % at 7 µM. 2C CD8+ T cell-vesicle binding; hits give low values;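 active = response, share of CD8 T cells binding vesicles, and their 90th percentile fluorescence all below set limits, cut at about 80% in these data, passing the limit was not always enough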;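 also: values below 100% mean blocked vesicle binding to the CD8+ T cells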
#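 Read-out – percent CD8+ FL2 mean versus row control · System – murine 2C transgenic CD8+ T lymphocytes · Times – 1.5 h cell–vesicle binding at 37 °C, then 20 min icy labelling · Control set – naked vesicles low, QL9 vesicles with vehicle high · Detection – cytometric PE anti-B7-1 and Alexa647 anti-CD8 signals after 1% paraformaldehyde fixation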
# Arrestin-AP2 inh: inhibitors of beta-arrestin/AP2 binding, primary screen, biochemical, GPCR trafficking, flow cytometry; beta-arrestin 1 C-terminal peptide binding to AP2 beta2-adaptin appendage (human); FITC-arrestin peptide / GST-AP2 beads; AP2 beta2 appendage carries R879A mutation; 0.31% of 340,000 active; inhibition, % at 10 µM;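 active = inhibition above a set limit, near 3 SD of compounds lacking own fluorescence, cut at about 54% in these data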
#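 System: GST-AP2 R879A glutathione beads | Also added: FITC-arrestin peptide, 50 nM | Times: 12 min plus 1 h, RT | Signal: Bead flow cytometry, FITC channel | Buffer or medium: PBS with 0.05% Tween 20 and 0.1% BSA | Read-out basis: Percent drop in bead-associated FITC signal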
# MIN6 prolif: inducers of MIN6 beta-cell proliferation, primary screen, ATP luminescence, uHTS; 0.29% of 330,000 active; MIN6 cells proliferation, ATPlite luminescence, 48 h; cells starved in 0.2% serum; 100% = growth in 10% serum; proliferation, % at 10 µM;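 active = compounds whose signal lies at least 3.5 SD above the mean of all wells on their plate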
# V-ATPase pHluor: regulators of yeast V-ATPase proton pumping, primary screen, pHLuorin cytosolic pH fluorescence; S. cerevisiae; response, % at 10 µM; 0.37% of 350,000 active; AID 504577, 2011; in the data active = response mostly above about 7.3%, no sharp cut-off; inactive = mostly below about 5.4%; also: actives read high
# XiGFP reactiv: activators of inactive X chromosome reactivation, primary screen, imaging, XiGFP fibroblasts, GFP high-content imaging, set 2. XiGFP mouse fibroblasts, % GFP-positive cells imaging, 3 d; cells co-treated with 5-aza-dC sensitizer; scaled so ellipticine positive control = 100%. activation, % at 7.58 µM. 0.055% of 360,000 active. AID 743238, 2013;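 active = mean normalized replicate activation at least 10% and every replicate at or above 10%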
#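 Schedule: 3 d treatment, 15 min room-temperature fixation; system: 68-5-11 XiGFP fibroblast line; buffer or medium: DMEM plus 5-aza-dC sensitizer; control set: ellipticine 6 µM positive control; compound: one concentration, pinned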
# NTR1 agonist: agonists of human NTR1, primary screen, imaging, U2OS cells, beta-arrestin-GFP, high content; Neurotensin receptor type 1 (Homo sapiens), P30989; NTR1-U2OS beta-arrestin-GFP spot imaging, agonist mode; activation, % at 20 µM; 0.17% of 330,000 active;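 active = activation at or above 40% of the spot to cytoplasm intensity ratio, with at least 20 cells analyzed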
# Target sequence (P30989 whole entry, looked up): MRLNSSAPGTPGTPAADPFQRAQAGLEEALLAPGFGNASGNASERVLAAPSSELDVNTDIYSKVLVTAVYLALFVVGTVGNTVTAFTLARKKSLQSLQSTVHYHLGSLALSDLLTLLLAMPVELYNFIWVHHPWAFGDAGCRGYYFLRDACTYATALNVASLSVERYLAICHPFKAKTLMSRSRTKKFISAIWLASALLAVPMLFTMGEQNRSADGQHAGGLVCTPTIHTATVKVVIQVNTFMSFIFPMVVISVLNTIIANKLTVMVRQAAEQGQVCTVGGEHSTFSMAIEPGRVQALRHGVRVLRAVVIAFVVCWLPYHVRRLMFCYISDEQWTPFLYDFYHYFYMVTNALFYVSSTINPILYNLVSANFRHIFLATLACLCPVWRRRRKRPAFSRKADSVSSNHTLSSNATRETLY
# V-ATPase pH SP: yeast V-ATPase proton pumping modulators, confirmation, S. cerevisiae, pH-sensitive GFP, second cherry-pick; shares compounds with V-ATPase pHluor; S. cerevisiae pHLuorin cytosolic pH, V-ATPase proton transport; response, % at 10 µM; 2% of 980 active; AID 602197, 2012; in the data active = response above about 24%
# Hits are given with their value; i = inactive; nt = not tested or not shown. This is a sample that favours compounds with a hit; in the whole collection about 0.89% have one here.
SMILES,T cell modulator,Arrestin-AP2 inh,MIN6 prolif,V-ATPase pHluor,XiGFP reactiv,NTR1 agonist,V-ATPase pH SP
COc1ccc(N2C(=NC(=O)C3CCCCC3)SC3CS(=O)(=O)CC32)cc1 (centres undefined),i,i,i,8.0,i,i,i
C[C@H]1CC=CC[C@H](c2ccc(F)cc2)NC(=O)[C@H](C)N(C)C(=O)c2ccccc2O1 (mixture of isomers),nt,nt,nt,nt,i,nt,nt
O=C(CSc1nc(=O)n(CCCN2CCOCC2)c2c1CCCC2)Nc1ccc(F)cc1F,i,i,i,6.0,i,i,i
CCOC(=O)C1=C(COC(=O)c2ccc(OC(C)C)cc2)NC(=O)NC1C (centres undefined),i,i,i,i,i,i,nt
C[C@H](CO)N1C[C@H](C)[C@H](CN(C)S(=O)(=O)c2ccccc2)Oc2ccc(NC(=O)Nc3ccccc3)cc2C1=O,nt,nt,nt,nt,i,nt,nt
CO[C@@H]1CN(C)C(=O)c2cc(NS(C)(=O)=O)ccc2OC[C@H](C)N(C(=O)C2CC2)C[C@H]1C,nt,nt,nt,nt,i,nt,nt
CCOC(=O)C1=C(COC(=O)c2ccc(C)s2)NC(=O)NC1C (centres undefined),i,i,i,i,i,i,nt
CCCn1nc(NC(=O)CC(C)C)c2cc3cccc(C)c3nc21,i,i,i,i,i,i,nt
CCOC(=O)c1ccc(NC(=O)COc2ccccc2CNCCc2ccccc2)cc1,i,i,i,13.5,i,i,i
CCn1c(=O)n(CC(=O)NCc2ccccc2OC)c(=O)c2ccccc21,i,i,i,i,nt,i,nt
Cc1noc(C)c1S(=O)(=O)Nc1ccc2c(c1)C(=O)N([C@@H](C)CO)C[C@@H](C)[C@@H](CN(C)S(=O)(=O)c1cccs1)OCCCC[C@@H](C)O2,nt,nt,nt,nt,i,nt,nt
Cc1nn(C)cc1C(C)NC(=O)c1cc(COc2c(F)cccc2F)on1 (centres undefined),i,i,i,11.3,i,i,i
CN1CCN(C(=O)C[C@H]2CC[C@@H](NS(=O)(=O)c3cccc(F)c3)[C@H](CO)O2)CC1,nt,nt,nt,nt,i,nt,nt
C[n+]1ccccc1/C=C1\Sc2ccccc2N1CCO,i,i,i,i,i,i,nt
COCCNC(=O)C[C@H]1C=C[C@@H](NC(=O)NC2CCCCC2)[C@H](CO)O1,nt,nt,nt,nt,i,nt,nt
COc1cc(C2NC(=O)NC(C)=C2C(=O)OCc2ccc(C)cc2)cc(OC)c1O (centres undefined),i,i,i,9.5,nt,i,i
C[C@H]1CN(C)C(=O)c2cc(N)ccc2O[C@H]1CN(C)C,nt,nt,nt,nt,i,nt,nt
N/C(=N\OC(=O)Cc1ccccc1[N+](=O)[O-])c1cccc(Br)c1,i,i,i,13,i,i,i
c1ccc(CCNC2=NCCCS2)cc1,i,i,i,i,nt,i,i
Cc1oc(-c2ccccc2)cc1C(=O)Nc1cccc(/C=C\C(=O)O)c1,i,i,i,i,i,i,nt
O=C1C(=O)c2c(ccc3ccccc23)-c2ccccc21,nt,i,nt,i,i,nt,nt
CC(c1ccon1)N(C)Cc1c(C(=O)N(C)Cc2ccccc2)nc2ccccn12 (centres undefined),i,i,i,8.1,i,i,i
CCc1ccccc1N(C)S(=O)(=O)c1ccc2[nH]cc(C(=O)N3CCc4ccccc43)c(=O)c2c1,i,i,i,22,i,i,i
CCCn1c(/N=C/c2cc(OC)ccc2O)nc2ccccc21,i,i,i,i,nt,i,nt
CN(C)C(CNC(=O)c1ccc(S(=O)(=O)Nc2cccc(C(F)(F)F)c2)cc1)c1ccco1 (centres undefined),i,i,i,10.2,i,i,i
SMILES,T cell modulator,Arrestin-AP2 inh,MIN6 prolif,V-ATPase pHluor,XiGFP reactiv,NTR1 agonist,V-ATPase pH SP
CCOC(=O)N=Nc1c(O)n(C)c2ccccc12,i,i,i,i,i,i,i
CN(C)CCCN(C(=O)c1ccc(S(=O)(=O)N(C)C2CCCCC2)cc1)c1nc2ccc(F)cc2s1,i,i,i,i,i,i,nt
CCCC#Cc1ccc2c(c1)[C@@H]1[C@@H](CCN1S(=O)(=O)c1cn(C)cn1)[C@@H](CO)N2,nt,nt,nt,nt,i,nt,nt
O=S(=O)(c1ccc(F)cc1)N1CCN(CC(O)COCc2ccccc2)CC1 (centres undefined),nt,i,nt,i,i,nt,nt
Fc1cccc(Cl)c1CNn1cn[nH]c1=S,i,i,i,11,i,i,i
CC=Cc1ccc2n(c1=O)C[C@@H]1[C@@H](CO)[C@H](C(=O)N[C@H](C)c3ccccc3)[C@H]2N1CC1CC1 (mixture of isomers),nt,nt,nt,nt,i,nt,nt
O=C(CCl)NN1C(=O)NC(c2ccccc2)(c2ccccc2)C1=O,i,i,i,12,i,i,i
O=C(Nc1ccc(F)cc1)C1COc2ccccc2O1 (centres undefined),i,i,i,i,i,i,nt
Cc1ccc(NC(=S)NC2CCCC2)cc1C,i,i,i,i,i,i,nt
COc1ccc2c3c(n(C)c2c1)[C@H](CO)N(C(C)=O)CC31CCN(C(=O)c2ccccc2)CC1,nt,nt,nt,nt,i,nt,nt
CN(Cc1nc(C(c2ccccc2)c2ccccc2)no1)CC1COCCO1 (centres undefined),i,i,i,10.8,i,i,i
O=C(Nc1cc(C(=O)N2CCCC2)ccc1N1CCCC1)c1ccccc1F,i,i,i,i,nt,i,nt
O=C(Nc1ccc(F)cc1Cl)c1ccc2c(=O)n3c(nc2c1)CCC3,i,i,i,11,i,i,i
Cc1occc1C(=O)N/N=C/c1sc(N2CCOCC2)nc1-c1ccccc1,i,i,i,10,i,i,i
CCN1CCN(c2sc(S(=O)(=O)CC)nc2S(=O)(=O)c2ccc(C)cc2)CC1,nt,nt,nt,nt,i,nt,nt
Cc1cc(C)n(CC(=O)Nc2ccccc2)n1,i,i,i,11,nt,i,i
O=C1NC(=S)S/C1=C\c1coc2ccccc2c1=O,i,i,i,52,i,i,i
COc1ccc(NC(=S)N2CCN(C/C=C/c3ccccc3)CC2)c(OC)c1,i,i,i,12,i,i,i
O=C(C[C@H]1C[C@H]2c3cc(NC(=O)NC4CCCCC4)ccc3O[C@H]2[C@@H](CO)O1)NCc1ccccc1,nt,nt,nt,nt,i,nt,nt
C[C@H]1CN([C@@H](C)CO)C(=O)c2cccc(NS(=O)(=O)c3cn(C)cn3)c2O[C@H]1CN(C)C(=O)NC1CCCCC1,nt,nt,nt,nt,i,nt,nt
O=C(CSc1nnc(-c2ccc(F)cc2)o1)N1CCCCC1,i,i,i,i,i,i,nt
CN1c2ccc(-c3cccc(C#N)c3)cc2[C@@H]2[C@@H](CCN2S(=O)(=O)c2ccccc2)[C@H]1CO,nt,nt,nt,nt,i,nt,nt
Cc1noc(C)c1NC(=O)Nc1ccc2c(c1)CC(=O)N([C@@H](C)CO)C[C@H](C)[C@H](CN(C)S(=O)(=O)c1cn(C)cn1)O2,nt,nt,nt,nt,i,nt,nt
C=CCN(C(=O)CNS(=O)(=O)c1ccccc1)C(C(=O)NCCOC)c1ccncc1 (centres undefined),i,i,i,21.6,nt,i,i
CC(C)NC(=O)Nc1ccc2c(c1)CC(=O)N(C)C[C@@H](C)[C@@H](CN(C)C(=O)NC(C)C)O2,nt,nt,nt,nt,i,nt,nt

# High-throughput results deposited in PubChem BioAssay by several laboratories.
